Assay outcomes deposited in PubChem BioAssay by several laboratories.
This is a sample that favours compounds with a hit; in the whole collection about 4.9% have one here.
STAT1 inh = inhibitors of IFN-gamma induced STAT1 signaling; NIH 3T3 STAT1-luciferase reporter, luminescence; inhibition, % at 5.5 µM; 0.35% of 200,000 active; AID 920;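 active = inhibition above a set limit, the mean inhibition across all tested compounds plus 3 SD, cut at about 34% in these data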
STAT3 act = STAT3 signaling activation; activation (% of control), % at 5.6 µM; 0.91% of 190,000 active; U3A cells, IL-6 STAT3-luciferase reporter, luminescence; 100% = signal with IL-6 EC80 alone;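 active = activation above the screen-wide mean of compound activation plus 3 SD, cut at about 130% in these data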
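Material: STAT1-lacking human U3A cells, STAT3 luciferase reporter | Benchmarks: IL-6-only wells as 100% reference | Probe or stimulus: IL-6 (33 ng/mL) | Timing: Compound 1 h, then IL-6 6 h at 37 °C | Detection: Luminescence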
STAT1 activator = STAT1 signaling activation; NIH 3T3 STAT1-luciferase reporter, IFN-gamma, luminescence; 100% = IFN-gamma alone, no compound; 2.6% of 200,000 active; activation (% of control), % at 5.5 µM;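 active = activation above the screen-wide mean activation plus 3 SD, cut at about 130% in these data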
NF-kB neuron act = raises NF-kB expression in human neuronal cells. 1.6% of 190,000 active. NF-kB reporter expression; active compounds read high. fold change at 12.5 µM; in the data active = fold change above about 3.3
STAT3 inh = STAT3 signaling inhibition | U3A cells, IL-6 STAT3-luciferase reporter, luminescence; host cell line lacks STAT1 | inhibition, % at 5.5 µM | 0.89% of 190,000 active | AID 862;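 active = inhibition above the mean inhibition across all screened compounds plus 3 SD, cut at about 44% in these data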
APP 5'UTR act = APP 5'UTR luciferase reporter activation; activation, % at 2 µM; AID 1276; SH-SY5Y APP 5'UTR luciferase reporter, luminescence; zero percent = DMSO vehicle wells; 1% of 190,000 active;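 active = activation above a set limit, based on mean plus 3 SD of controls, cut at about 140% in these data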
Of the large screens only hits and unclear results are named; the others gave an inactive call.

COc1ccc2c(c1)C1=NN(/C(C)=C\C(C)=O)C(c3ccccc3)C1CC2 (stereo not drawn)	STAT3 act 134
COc1ccc(CNC(=O)CSc2ccc(Br)cc2)cc1OC	none
COc1ccc(NC(=O)c2cccn(CC=C(C)C)c2=O)cc1	none
O=C(c1ccc(-c2nc3ccccc3s2)s1)N1CCOCC1	STAT1 inh 77, STAT3 inh 98
O=c1oc2ccccc2cc1-c1csc(NN=C2CCCC2)n1	none
COc1cccc(-c2nc(-c3ccc(NC(=O)c4cccs4)cc3)no2)c1	none
COc1cc(SC)ccc1C(=O)Nc1cccc(C)n1	STAT1 activator 144, APP 5'UTR act 244
Cc1ccc(S(=O)(=O)CC2CSc3nc(N)cc(=O)n32)cc1 (stereo not drawn)	none
COc1cccc(-c2nc3ccccc3c(=O)o2)c1	none
CCCCCCSc1nsc(NC(=O)CC(C)C)n1	none
COCCn1c(C)cc(C(=O)COC(=O)CNC(=O)c2ccccc2)c1C	none
O=C(NCC1CCCO1)c1sc2ccccc2c1Cl (stereo not drawn)	STAT1 activator 132
CS(=O)(=O)N(CC(=O)Nc1ccc2c(c1)OCO2)c1ccccc1	none
O=C(Nc1cccc(-c2cn3c(n2)SCC3)c1)c1ccc2ccccc2n1	STAT1 activator 135
Cc1c(Cl)c([N+](=O)[O-])nn1CCCC(=O)NC1CCCCC1	none
O=C(NC1CCCCC1)C(c1ccc2ncccc2c1)N(Cc1ccccc1)C(=O)c1cccs1 (stereo not drawn)	STAT1 inh 36
CCCCNC(=O)c1cc(-c2ccc(OC)cc2)on1	NF-kB neuron act 3.57
CN(CC1CCOCC1)C(=O)CC1C(=O)NCCN1C/C=C/c1ccccc1 (stereo not drawn)	none
COc1ccc(CCNc2nnc(Sc3nnnn3-c3ccccc3)s2)cc1OC	NF-kB neuron act 3.7
C/C(=N/NC(=O)CNC(=O)c1cccc(F)c1)c1ccc2c(c1)CCCC2	none
COc1ccc(/C=C/C(=O)c2ccc(NC(=O)c3cccs3)cc2)cc1OC	none
Cc1ccc(NC(=O)c2ccccc2)cc1	STAT1 activator 135, NF-kB neuron act 3.5
COc1ccc(C2=[N+](C)CCn3cccc32)c(OC)c1	none
CCc1cccc(NC(=O)c2cc(OC)c(OC)c(OC)c2)c1	none
CC(C)c1ccc(NC(=S)NNC(=O)c2cccs2)cc1	STAT1 activator 144
Cc1ccc2c(Cl)c(C(=O)NCCc3ccccc3)sc2c1	STAT1 activator 136
COc1ccc(-c2csc(NC(=O)COC(=O)C3=COCCO3)n2)cc1	STAT1 activator 130
COc1ccc(CN2CCCC(CNC(=O)c3ccc(F)cc3)C2)c(C)c1C (stereo not drawn)	none
CCN(CC)c1ccc(/C=N/NC(=O)c2cnccn2)cc1	STAT1 activator 132.5
Cc1ccc(Nc2c([N+](=O)[O-])c(=O)oc3ccccc23)cc1	none
Cn1c(Sc2ccccc2Cl)c(C=O)c2ccccc21	none
Cc1ccc(-c2nc3ccsc3c(=O)o2)cc1	STAT1 activator 129
Cc1cc(Cl)nc(-c2ccccc2)n1	none
O=C(Nc1ccc(F)cc1F)c1noc2c1CCC2	none
O=C(Nc1ccc(N2CCCCC2)cc1)c1ccc2ccccc2n1	STAT1 activator 144
C(=N\Nc1ncnc2nc[nH]c12)/c1cccs1	STAT1 activator 134.4
CC(C)CC(NC(N)=O)C(=O)OCC(=O)N(Cc1ccccc1)Cc1ccccc1 (stereo not drawn)	none
Fc1ccc(/C=N/Nc2ncnc3nc[nH]c23)cc1F	none
COc1ccc(-c2cn3cccc(C)c3n2)cc1F	STAT1 activator 145.0, NF-kB neuron act 6.14
Cc1cccc(/C=N/NC(=O)c2cc3c(s2)-c2ccccc2CC3)c1	none
Cn1c(SCc2nnc(-c3ccccc3Br)o2)nc2sc3c(c2c1=O)CCC3	NF-kB neuron act 4.5
CCN1CCN(C(=O)c2ccc(-c3nc4ccccc4s3)s2)CC1	STAT1 activator 130, NF-kB neuron act 4.2
Cc1nc(-c2ccc(C(=O)Nc3ccccc3F)cc2)cs1	STAT1 inh 74.8, NF-kB neuron act 3.4, STAT3 inh 87.9
CC(=O)c1sc(NC(=O)c2ccc(C)c(C)c2)nc1C	STAT1 activator 147, APP 5'UTR act 172
COc1cc(C2C=C(c3cccs3)Nc3ncnn32)cc(OC)c1OC (stereo not drawn)	none
Cc1ccc(-c2nn(-c3ccccc3)cc2C=C2C(=O)CC(C)(C)CC2=O)cc1	none
O=C(O)CCS(=O)(=O)c1nc(-c2cccs2)cc(C(F)(F)F)n1	none
Cc1ccc(NC(=O)C(=O)N2CCCC2)cc1Cl	STAT1 activator 148
Cc1ccc2ccc(C(Nc3ccccn3)c3ccccc3)c(O)c2n1 (stereo not drawn)	none
Clc1ccccc1N/N=C/c1ccc2c(c1)OCO2	STAT1 activator 135
CC(C)c1ccc(OCc2nc(-c3ccccn3)no2)c(Br)c1	STAT1 activator 138, NF-kB neuron act 5.4, APP 5'UTR act 182
O=C(NCC1CCCO1)c1ccc2nc(N3CCCCC3)sc2c1 (stereo not drawn)	STAT1 activator 130
CC1CCN(c2nc3ccc(C(=O)O)cc3s2)CC1	STAT1 inh 80, NF-kB neuron act 6.7, STAT3 inh 109
O=[N+]([O-])c1ccc2nc(-c3ccccc3)oc2c1	STAT1 activator 148.1
Cn1c(=O)n(C)c2cc(/C=N/N=C3/NC(=O)C(CC(=O)O)S3)ccc21 (stereo not drawn)	none
CC(=O)c1cccc(NC(=S)NC(=O)c2ccc(C)cc2Cl)c1	STAT1 activator 131
CC(=O)c1cccc(NC(=O)c2cc3nc(C)cc(C)n3n2)c1	STAT1 activator 145
O=C(CCCc1cccs1)Nc1ccc2c(c1)OCO2	STAT1 activator 134.5, NF-kB neuron act 4.22, APP 5'UTR act 161.8
O=C(c1ccccc1)C(Nc1ccccn1)c1ccccc1 (stereo not drawn)	none
Cc1ccccc1C(=O)NC(CC(C)C)C(=O)OCc1cc(=O)n2cc(Br)ccc2n1 (stereo not drawn)	STAT1 activator 138, NF-kB neuron act 3.5
CC(C)c1ccc(S(=O)(=O)/N=C2/C=CC(=O)c3ccccc32)cc1	STAT3 act 135.1 (no result: NF-kB neuron act)
COc1cccc(C(=O)Nc2ccccc2F)c1	STAT1 activator 132.0
CCN(CC)C(=O)CSc1ncccc1-c1nc2ccccc2[nH]1	none
O=c1sc(Nc2ccccc2)nc2ccsc12	STAT1 activator 136.8
CN(C)/C=C/C(=O)c1cnc(-c2ccccc2)s1	STAT1 activator 131, NF-kB neuron act 3.8
Cc1cccc(-c2c(O)cc(=O)[nH]c2Cl)c1	NF-kB neuron act 5.9
Cn1c(CNC(=O)c2ccccc2)nnc1SCC(=O)Nc1nccs1	none
COc1ccccc1CN1CCNC(=O)C1CC(=O)NC1Cc2ccccc2C1 (stereo not drawn)	none
CCCCCCCCCn1c2c(c(=N)c3c1CCC3)CCCC2	STAT1 inh 52, STAT3 inh 76
Cc1ccc(C(=O)NCCc2cccs2)cc1	STAT1 inh 58, STAT3 inh 81
CC1CCCCC12NC(=O)N(CC(=O)NC(=O)Nc1ccc3c(c1)OCCO3)C2=O (stereo not drawn)	STAT1 activator 132
CCOC(=O)c1cc([N+](=O)[O-])c([N+](=O)[O-])cc1NC(C)=O	none
CCc1ccc2nc(NC(=O)c3cc(C)on3)sc2c1	STAT1 activator 133.3, NF-kB neuron act 3.46
